Data: ChEMBL document CHEMBL1157014, “Synthesis, characterization and biological evaluation of some thiourea derivatives bearing benzothiazole moiety as potential antimicrobial and anticancer agents” (Eur J Med Chem, 2010)
Converted amounts (≈) assume the structure as drawn.

Each compound was assayed on Staphylococcus aureus (assay: Antibacterial activity against Staphylococcus aureus ATCC 29213 after 24 hrs by browth microdilution assay). Conditions: ATCC 29213, 24 h.
Type: functional
Method in brief: (§1)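 Broth microdilution per CLSI. Colonies suspended in 0.9% saline and adjusted to McFarland 0.5. Compounds dissolved in DMSO, diluted with distilled water to 100, 50, 25, 12.5, 6.25 and 3.125 µg/ml, with DMSO as negative control. Gentamycin (Gram-negative) and amikacin (Gram-positive) served as reference drugs. Incubation at 37 °C for 24 h. MIC taken as the lowest concentration preventing visible growth.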

Compound	MIC [µg/mL]
Nc1ccc2sc(NC(=S)NC(=O)N3CCOCC3)nc2c1	25 (≈ 74.1 µM)
O=C(NC(=S)Nc1nc2cc(Br)ccc2s1)c1ccccc1	50 (≈ 127 µM)
O=C(NC(=S)Nc1nc2cc(Br)ccc2s1)N1CCOCC1	25 (≈ 62.3 µM)
O=C(NC(=S)Nc1nc2cc(Br)ccc2s1)c1ccc([N+](=O)[O-])cc1	50 (≈ 114 µM)
O=C(NC(=S)Nc1nc2cc([N+](=O)[O-])ccc2s1)N1CCOCC1	25 (≈ 68 µM)

What follows are compounds tested on Pichia kudriavzevii (assay: Antifungal activity against Candida krusei ATCC 6268 after 48 hrs by browth microdilution assay). Conditions: not given.
Type: functional
Method in brief: (§2)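 Yeast colonies suspended in 0.9% saline and adjusted to McFarland 0.5, then tested by CLSI broth microdilution. Compounds in DMSO, diluted with distilled water to 3.125–100 µg/ml, with DMSO as negative control and nystatin as reference. Incubation at 37 °C, read after 48 h. MIC is the lowest concentration with no visible growth.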

Compound	MIC [µg/mL]
NYSTATIN	0.5

Same assay, conditions: ATCC 6268, 48 h

Compound	MIC [µg/mL]
Nc1ccc2sc(NC(=S)NC(=O)N3CCOCC3)nc2c1	25 (≈ 74.1 µM)
O=C(NC(=S)Nc1nc2cc(Br)ccc2s1)c1ccccc1	50 (≈ 127 µM)
O=C(NC(=S)Nc1nc2cc(Br)ccc2s1)N1CCOCC1	50 (≈ 125 µM)
O=C(NC(=S)Nc1nc2cc(Br)ccc2s1)c1ccc([N+](=O)[O-])cc1	50 (≈ 114 µM)
O=C(NC(=S)Nc1nc2cc([N+](=O)[O-])ccc2s1)N1CCOCC1	20 (≈ 54.4 µM)

The compounds below were run on Enterococcus faecalis (assay: Antibacterial activity against Enterococcus faecalis ATCC 29212 after 24 hrs by browth microdilution assay). Conditions: ATCC 29212, 24 h.
Type: functional
Method in brief: as §1

Compound	MIC [µg/mL]
Nc1ccc2sc(NC(=S)NC(=O)N3CCOCC3)nc2c1	50 (≈ 148 µM)
O=C(NC(=S)Nc1nc2cc(Br)ccc2s1)c1ccccc1	50 (≈ 127 µM)
O=C(NC(=S)Nc1nc2cc(Br)ccc2s1)N1CCOCC1	50 (≈ 125 µM)
O=C(NC(=S)Nc1nc2cc(Br)ccc2s1)c1ccc([N+](=O)[O-])cc1	50 (≈ 114 µM)
O=C(NC(=S)Nc1nc2cc([N+](=O)[O-])ccc2s1)N1CCOCC1	10 (≈ 27.2 µM)

These compounds were tested on Pseudomonas aeruginosa (assay: Antibacterial activity against Pseudomonas aeruginosa ATCC 27853 after 24 hrs by browth microdilution assay). Conditions: ATCC 27853, 24 h.
Type: functional
Method in brief: as §1

Compound	MIC [µg/mL]
Nc1ccc2sc(NC(=S)NC(=O)N3CCOCC3)nc2c1	50 (≈ 148 µM)
O=C(NC(=S)Nc1nc2cc(Br)ccc2s1)N1CCOCC1	50 (≈ 125 µM)
O=C(NC(=S)Nc1nc2cc([N+](=O)[O-])ccc2s1)N1CCOCC1	25 (≈ 68 µM)

These compounds were tested on MCF7 (assay: Cytotoxicity against human MCF7 after 48 hrs by MTT assay). Conditions: MCF7, 48 h.
Type: functional, cell-based
Method in brief: (§3)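 MCF-7 cells in MEM with 10% FBS at 5% CO2 were exposed to compounds (1–100 µM, 0.1% DMSO vehicle) for 48 or 72 h before MTT read-out. IC50 values came from the MTT assay.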

Compound	IC50 [µM]
Nc1ccc2sc(NC(=S)NC(=O)N3CCOCC3)nc2c1	19.2
O=C(NC(=S)Nc1nc2cc(Br)ccc2s1)N1CCOCC1	20.3

These compounds were tested on Candida tropicalis (assay: Antifungal activity against Candida tropicalis ATCC 20336 after 48 hrs by browth microdilution assay). Conditions: not given.
Type: functional
Method in brief: as §2

Compound	MIC [µg/mL]
NYSTATIN	4

Same assay, conditions: ATCC 20336, 48 h

Compound	MIC [µg/mL]
Nc1ccc2sc(NC(=S)NC(=O)N3CCOCC3)nc2c1	20 (≈ 59.3 µM)
O=C(NC(=S)Nc1nc2cc(Br)ccc2s1)c1ccccc1	50 (≈ 127 µM)
O=C(NC(=S)Nc1nc2cc(Br)ccc2s1)N1CCOCC1	25 (≈ 62.3 µM)
O=C(NC(=S)Nc1nc2cc(Br)ccc2s1)c1ccc([N+](=O)[O-])cc1	50 (≈ 114 µM)
O=C(NC(=S)Nc1nc2cc([N+](=O)[O-])ccc2s1)N1CCOCC1	5 (≈ 13.6 µM)

What follows are compounds tested on Escherichia coli (assay: microbe, parasite or virus in culture). Conditions: ATCC 25922, 24 h.

Compound	MIC [µg/mL]
Nc1ccc2sc(NC(=S)NC(=O)N3CCOCC3)nc2c1	20 (≈ 59.3 µM)
O=C(NC(=S)Nc1nc2cc(Br)ccc2s1)N1CCOCC1	25 (≈ 62.3 µM)
O=C(NC(=S)Nc1nc2cc([N+](=O)[O-])ccc2s1)N1CCOCC1	15 (≈ 40.8 µM)

Each compound was assayed on HeLa (assay: Cytotoxicity against human HeLa after 24 hrs by MTT assay). Conditions: not given.
Type: functional, cell-based
Method in brief: (§4)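 Cells grown in MEM with 10% FBS and 1% glutamine at 5% CO2, seeded at 1.0×10^4 cells. Exposed to compounds at 1–100 µM in medium containing 0.1% DMSO for 24 h at 37 °C. MTT (1 mg/ml) added for 5 h at 37 °C, then DMSO added and absorbance read at 540 nm. Run in triplicate; IC50 determined.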

Compound	IC50 [µM]
Nc1ccc2sc(NC(=S)NC(=O)N3CCOCC3)nc2c1	45.3
O=C(NC(=S)Nc1nc2cc(Br)ccc2s1)c1ccccc1	64.6
O=C(NC(=S)Nc1nc2cc(Br)ccc2s1)N1CCOCC1	38.9
O=C(NC(=S)Nc1nc2cc(Br)ccc2s1)c1ccc([N+](=O)[O-])cc1	56.5
O=C(NC(=S)Nc1nc2cc([N+](=O)[O-])ccc2s1)N1CCOCC1	54.8

These compounds were tested on Proteus vulgaris (assay: Antibacterial activity against Proteus vulgaris ATCC 13315 after 24 hrs by browth microdilution assay). Conditions: ATCC 13315, 24 h.
Type: functional
Method in brief: as §1

Compound	MIC [µg/mL]
Nc1ccc2sc(NC(=S)NC(=O)N3CCOCC3)nc2c1	20 (≈ 59.3 µM)
O=C(NC(=S)Nc1nc2cc(Br)ccc2s1)N1CCOCC1	50 (≈ 125 µM)
O=C(NC(=S)Nc1nc2cc([N+](=O)[O-])ccc2s1)N1CCOCC1	20 (≈ 54.4 µM)

The compounds below were run on MCF7 (assay: Cytotoxicity against human MCF7 after 72 hrs by MTT assay). Conditions: MCF7, 72 h.
Type: functional, cell-based
Method in brief: as §3

Compound	IC50 [µM]
Nc1ccc2sc(NC(=S)NC(=O)N3CCOCC3)nc2c1	17.1
O=C(NC(=S)Nc1nc2cc(Br)ccc2s1)N1CCOCC1	6.95

These compounds were tested on Nakaseomyces glabratus (assay: Antifungal activity against Candida glabrata ATCC 32554 after 48 hrs by browth microdilution assay). Conditions: not given.
Type: functional
Method in brief: as §2

Compound	MIC [µg/mL]
NYSTATIN	2

Same assay, conditions: ATCC 32554, 48 h

Compound	MIC [µg/mL]
Nc1ccc2sc(NC(=S)NC(=O)N3CCOCC3)nc2c1	15 (≈ 44.5 µM)
O=C(NC(=S)Nc1nc2cc(Br)ccc2s1)c1ccccc1	25 (≈ 63.7 µM)
O=C(NC(=S)Nc1nc2cc(Br)ccc2s1)N1CCOCC1	25 (≈ 62.3 µM)
O=C(NC(=S)Nc1nc2cc(Br)ccc2s1)c1ccc([N+](=O)[O-])cc1	50 (≈ 114 µM)
O=C(NC(=S)Nc1nc2cc([N+](=O)[O-])ccc2s1)N1CCOCC1	5 (≈ 13.6 µM)

What follows are compounds tested on Candida albicans (assay: Antifungal activity against Candida albicans ATCC 90028 after 48 hrs by browth microdilution assay). Conditions: not given.
Type: functional
Method in brief: as §2

Compound	MIC [µg/mL]
NYSTATIN	1

Same assay, conditions: ATCC 90028, 48 h

Compound	MIC [µg/mL]
Nc1ccc2sc(NC(=S)NC(=O)N3CCOCC3)nc2c1	20 (≈ 59.3 µM)
O=C(NC(=S)Nc1nc2cc(Br)ccc2s1)c1ccccc1	25 (≈ 63.7 µM)
O=C(NC(=S)Nc1nc2cc(Br)ccc2s1)N1CCOCC1	50 (≈ 125 µM)
O=C(NC(=S)Nc1nc2cc(Br)ccc2s1)c1ccc([N+](=O)[O-])cc1	50 (≈ 114 µM)
O=C(NC(=S)Nc1nc2cc([N+](=O)[O-])ccc2s1)N1CCOCC1	15 (≈ 40.8 µM)

The compounds below were run on Enterobacter cloacae (assay: Antibacterial activity against Enterobacter cloacae ATCC 13047 after 24 hrs by browth microdilution assay). Conditions: ATCC 13047, 24 h.
Type: functional
Method in brief: as §1

Compound	MIC [µg/mL]
Nc1ccc2sc(NC(=S)NC(=O)N3CCOCC3)nc2c1	25 (≈ 74.1 µM)
O=C(NC(=S)Nc1nc2cc(Br)ccc2s1)N1CCOCC1	50 (≈ 125 µM)
O=C(NC(=S)Nc1nc2cc([N+](=O)[O-])ccc2s1)N1CCOCC1	15 (≈ 40.8 µM)

What follows are compounds tested on Staphylococcus aureus (ATCC 25923) (assay: Antibacterial activity against Staphylococcus aureus ATCC 25923 after 24 hrs by browth microdilution assay). Conditions: ATCC 25923, 24 h.

Compound	MIC [µg/mL]
Nc1ccc2sc(NC(=S)NC(=O)N3CCOCC3)nc2c1	50 (≈ 148 µM)
O=C(NC(=S)Nc1nc2cc(Br)ccc2s1)c1ccccc1	50 (≈ 127 µM)
O=C(NC(=S)Nc1nc2cc(Br)ccc2s1)N1CCOCC1	50 (≈ 125 µM)
O=C(NC(=S)Nc1nc2cc(Br)ccc2s1)c1ccc([N+](=O)[O-])cc1	50 (≈ 114 µM)
O=C(NC(=S)Nc1nc2cc([N+](=O)[O-])ccc2s1)N1CCOCC1	20 (≈ 54.4 µM)

The compounds below were run on MCF7 (assay: Cytotoxicity against human MCF7 after 24 hrs by MTT assay). Conditions: MCF7, 24 h.
Type: functional, cell-based
Method in brief: as §4

Compound	IC50 [µM]
Nc1ccc2sc(NC(=S)NC(=O)N3CCOCC3)nc2c1	26.4
O=C(NC(=S)Nc1nc2cc(Br)ccc2s1)c1ccccc1	32.1
O=C(NC(=S)Nc1nc2cc(Br)ccc2s1)N1CCOCC1	18.1
O=C(NC(=S)Nc1nc2cc(Br)ccc2s1)c1ccc([N+](=O)[O-])cc1	32.4
O=C(NC(=S)Nc1nc2cc([N+](=O)[O-])ccc2s1)N1CCOCC1	31

These compounds were tested on Staphylococcus epidermidis (assay: Antibacterial activity against Staphylococcus epidermidis ATCC 12228 after 24 hrs by browth microdilution assay). Conditions: ATCC 12228, 24 h.
Type: functional
Method in brief: as §1

Compound	MIC [µg/mL]
Nc1ccc2sc(NC(=S)NC(=O)N3CCOCC3)nc2c1	20 (≈ 59.3 µM)
O=C(NC(=S)Nc1nc2cc(Br)ccc2s1)c1ccccc1	50 (≈ 127 µM)
O=C(NC(=S)Nc1nc2cc(Br)ccc2s1)N1CCOCC1	25 (≈ 62.3 µM)
O=C(NC(=S)Nc1nc2cc(Br)ccc2s1)c1ccc([N+](=O)[O-])cc1	50 (≈ 114 µM)
O=C(NC(=S)Nc1nc2cc([N+](=O)[O-])ccc2s1)N1CCOCC1	10 (≈ 27.2 µM)
